Assay results as given in ChEMBL document CHEMBL1122496, “A new class of nonhormonal pregnancy-terminating agents. Synthesis and contragestational activity of 3,5-diaryl-s-triazoles” (J Med Chem, 1983).

What was measured:
Cricetinae gen. sp. [1] = experiment: (§1) Pregnancy-terminating activity in hamster when administered sc; assay type: functional
Cricetinae gen. sp. [2] = experiment: Pregnancy-terminating activity in hamster when administered perorally; assay type: functional, Cricetulus griseus; conditions: po
Rattus norvegicus [3] = experiment: Pregnancy-terminating activity in rat when administered sc; assay type: functional
In short: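 Pregnant rats were dosed once daily for 5 consecutive days, from day 6 to day 10. Compound was given in sesame oil containing 20% benzyl benzoate to groups of 5–30 animals at three to six dose levels.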

Rattus norvegicus [4] = experiment: Pregnancy-terminating activity in rat when administered po; assay type: functional
Cricetinae gen. sp. [5] = experiment: as §1; assay type: functional, Cricetulus griseus
In short: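 Pregnant hamsters were dosed daily for 5 consecutive days, from day 4 to day 8. Compound was given in sesame oil with 20% benzyl benzoate to groups of 5–30 animals at three to six dose levels. ED50 is the dose that ended pregnancy in half of the animals.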

[6] = Solubility in sesame oil containing 20% of benzyl benzoate; assay type: physicochemical
Rattus norvegicus [7] = experiment: Pregnancy-terminating activity in Rat when administered sc; assay type: functional
In short: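 Pregnant rats were dosed once daily for 5 consecutive days, from day 6 to day 10. Compound was given in sesame oil containing 20% benzyl benzoate to groups of 5–30 animals at three to six dose levels. ED50 is the dose that terminated pregnancy in 50% of the animals.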

[8] = Cricetinae gen. sp., sc, read-out: ED50

| Structure (SMILES) | ED50 (Cricetinae gen. sp. [1]; [8]) [mg/kg] | ED50 (Cricetinae gen. sp. [2]) [mg/kg] | also measured |
| --- | --- | --- | --- |
| Cc1ccccc1-c1nc(-c2ccc(N(C)C)cc2)n[nH]1 | 10 | – | – |
| Cc1cccc(-c2n[nH]c(-c3ccccc3)n2)c1 | > 20 | – | – |
| CCc1ccccc1-c1n[nH]c(-c2ccc(OC)cc2)n1 | 0.15 | 5 | – |
| Cc1cc(Cl)ccc1-c1n[nH]c(-c2ccccc2)n1 | 0.14 | 4 | – |
| CCOc1cccc(-c2n[nH]c(-c3ccccc3CC)n2)c1 | 0.04 | 4 | ED50 (Rattus norvegicus [3]): 0.3 mg/kg; ED50 (Rattus norvegicus [4]): > 10 mg/kg |
| c1ccc(-c2nc3n(n2)Cc2ccccc2-3)cc1 | – | – | ED50 (Cricetinae gen. sp. [5]): 3.5 mg/kg; Solubility [6]: ~ 30 mg ml-1; ED50 (Rattus norvegicus [7]): 1.8 mg/kg |
| c1ccc(-c2nc3n(n2)CCc2ccccc2-3)cc1 | – | – | ED50 (Cricetinae gen. sp. [5]): 1 mg/kg; Solubility [6]: ~ 100 mg ml-1; ED50 (Rattus norvegicus [7]): 16 mg/kg |
| Cc1ccc(C)c(-c2n[nH]c(-c3ccccc3)n2)c1 | > 10 | – | – |
| Cc1ccccc1-c1n[nH]c(-c2ccc(-c3ccccc3)cc2)n1 | 10 | – | – |
| CCc1ccccc1-c1n[nH]c(-c2cc(OC)cc(OC)c2)n1 | 10 | – | – |
| CCc1ccccc1-c1n[nH]c(-c2cccc(F)c2)n1 | 0.4 | > 5 | – |
| COc1cccc(-c2n[nH]c(-c3ccccc3CO)n2)c1 | 0.08 | 15 | – |
| C=CCOc1cccc(-c2nc(-c3ccccc3C)n[nH]2)c1 | 0.15 | 5 | – |
| Cc1ccccc1-c1n[nH]c(-c2ccc(F)cc2)n1 | 3.5 | – | – |
| COc1cccc(-c2n[nH]c(-c3ccc(C)cc3C)n2)c1 | 0.04 | 10 | ED50 (Rattus norvegicus [3]): 0.6 mg/kg; ED50 (Rattus norvegicus [4]): > 10 mg/kg |
| Cc1ccc(Cl)cc1-c1n[nH]c(-c2ccccc2)n1 | 1.2 | – | – |
| COc1cccc(-c2n[nH]c(-c3cccc(C)c3)n2)c1 | 15 | – | – |
| c1ccc(-c2nc3c4ccccc4ccn3n2)cc1 | 0.25 | – | Solubility [6]: ~ 10 mg ml-1; ED50 (Rattus norvegicus [7]): 2.5 mg/kg |
| CCCCc1ccccc1-c1n[nH]c(-c2cccc(OC)c2)n1 | 12 | 10 | – |
| CCc1ccccc1-c1n[nH]c(-c2cccc(C)c2C)n1 | 2 | – | – |
| COc1cccc(-c2n[nH]c(-c3ccccc3C=O)n2)c1 | 0.1 | 10 | – |
| Cc1ccccc1-c1n[nH]c(-c2ccc(Cl)cc2)n1 | 4 | – | – |
| CCc1ccccc1-c1n[nH]c(-c2ccc(OC)c(OC)c2)n1 | 0.05 | > 5 | – |
| CCc1ccccc1-c1n[nH]c(-c2cccc(OC)c2OC)n1 | 10 | – | – |
| CCc1ccccc1-c1n[nH]c(-c2cccc(-c3ccccc3)c2)n1 | 10 | 10 | – |
| COc1ccc(C)c(-c2n[nH]c(-c3ccccc3)n2)c1 | > 10 | – | – |

| Structure (SMILES) | ED50 (Cricetinae gen. sp. [1]; [8]) [mg/kg] | ED50 (Cricetinae gen. sp. [2]) [mg/kg] | also measured |
| --- | --- | --- | --- |
| COc1cccc(-c2n[nH]c(-c3cc(OC)ccc3C)n2)c1 | 1 | – | – |
| Cc1ccccc1-c1n[nH]c(-c2ccccc2Cl)n1 | 15 | – | – |
| COc1ccc(-c2n[nH]c(-c3ccccc3)n2)c(C)c1 | > 10 | – | – |
| Cc1cccc(-c2n[nH]c(-c3ccccc3C)n2)c1 | 4 | – | – |
| COc1cccc(-c2n[nH]c(-c3ccc(Cl)cc3C)n2)c1 | 0.04 | 5 | ED50 (Rattus norvegicus [3]): 0.5 mg/kg; ED50 (Rattus norvegicus [4]): > 10 mg/kg |
| CCc1ccccc1-c1n[nH]c(-c2ccc3c(c2)OCO3)n1 | 0.03 | 3 | ED50 (Rattus norvegicus [3]): 0.6 mg/kg; ED50 (Rattus norvegicus [4]): ~20 mg/kg |
| C=CCOc1cccc(-c2nc(-c3ccccc3CC)n[nH]2)c1 | 0.12 | 5 | – |
| Cc1ccc(-c2n[nH]c(-c3ccccc3)n2)cc1 | > 20 | – | – |
| Cc1ccccc1-c1n[nH]c(-c2cccc(C(F)(F)F)c2)n1 | 0.6 | > 20 | – |
| CCOc1cccc(-c2n[nH]c(-c3ccccc3C)n2)c1 | 0.06 | 5 | – |
| Cc1ccc(-c2n[nH]c(-c3ccccc3C)n2)cc1 | 20 | – | – |
| COc1cccc(-c2n[nH]c(-c3ccccc3C(C)C)n2)c1 | 4 | 10 | – |
| Cc1ccc(-c2n[nH]c(-c3ccccc3)n2)c(C)c1 | 0.2 | > 5 | – |
| COc1cccc(-c2n[nH]c(-c3ccc(C)cc3)n2)c1 | 7 | – | – |
| Cc1ccccc1-c1n[nH]c(-c2ccccc2C)n1 | 0.7 | > 10 | – |
| COc1cccc(-c2n[nH]c(-c3cc(Cl)ccc3C)n2)c1 | 0.35 | – | – |
| COc1cccc(-c2n[nH]c(-c3cc(C)ccc3C)n2)c1 | 2.5 | – | – |
| c1ccc(-c2n[nH]c(-c3ccccc3)n2)cc1 | 6 | 10 | – |
| Cc1ccccc1-c1n[nH]c(-c2cccc(Cl)c2)n1 | 0.6 | > 20 | – |
| CC(C)c1ccccc1-c1n[nH]c(-c2ccccc2)n1 | 10 | – | – |
| COc1ccccc1-c1n[nH]c(-c2ccccc2C)n1 | 0.5 | > 5 | – |
| CCCCc1ccccc1-c1n[nH]c(-c2ccccc2)n1 | 17 | – | – |
| COc1cccc(-c2n[nH]c(-c3ccccc3C)n2)c1 | 0.08 | 5 | – |
| CCc1ccccc1-c1n[nH]c(-c2ccccc2)n1 | 0.15 | 5 | – |
| Cc1ccccc1-c1n[nH]c(-c2ccccc2)n1 | 0.3 | 10 | ED50 (Cricetinae gen. sp. [1]): 0.3 mg/kg; Solubility [6]: > 100 mg/mL; ED50 (Rattus norvegicus [7]): 2 mg/kg; ED50 (Rattus norvegicus [3]): 2 mg/kg; ED50 (Rattus norvegicus [4]): 50 mg/kg |
| COc1cccc(-c2nc(-c3ccc(OC)cc3C)n[nH]2)c1 | 0.2 | > 5 | – |
